Most compounds without a hit are left out; they make up all but 1.7% or so of the library.
Rtt109 Vps75: blocks Candida albicans Rtt109/Vps75 acetyltransferase activity; purified Rtt109/Vps75, ThioGlo CoA-SH fluorescence, 4 h; inhibition, % at 34.9 µM; 0.16% of 330,000 active;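 active = inhibition of at least 50% in every replicate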
Target sequence (Q5AAJ8 whole entry, looked up): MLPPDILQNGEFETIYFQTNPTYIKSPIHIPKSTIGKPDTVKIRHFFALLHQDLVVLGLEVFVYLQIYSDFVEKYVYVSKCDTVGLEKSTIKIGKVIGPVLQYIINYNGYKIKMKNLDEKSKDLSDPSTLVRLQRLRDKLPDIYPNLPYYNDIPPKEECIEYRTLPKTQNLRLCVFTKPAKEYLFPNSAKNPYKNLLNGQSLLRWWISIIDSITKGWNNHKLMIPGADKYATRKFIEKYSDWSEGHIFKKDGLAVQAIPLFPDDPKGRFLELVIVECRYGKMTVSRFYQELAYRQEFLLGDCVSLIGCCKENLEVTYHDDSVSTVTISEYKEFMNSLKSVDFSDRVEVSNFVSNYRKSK
PglD DTNB: blocks C. jejuni PglD acetyltransferase activity. 0.098% of 360,000 active. AID 602405. inhibition, % at 12.5 µM. purified PglD enzyme, DTNB colorimetric CoA detection; in the data active = inhibition above about 16%, passing the limit was not always enough
FN deposition inh: fibronectin deposition inhibition. inhibition, % at 12.6 µM. AH1F fibroblasts, Alexa488-fibronectin deposition fluorescence, overnight. 0.086% of 350,000 active;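 active = mean inhibition across replicates of 30% or more, regardless of how many single replicates reach that level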;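 note: positive control wells lacked labelled fibronectin entirely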
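Material: AH1F fibroblast monolayer depositing Alexa488-labelled fibronectin into matrix | Input: 10000 AH1F cells/well | Medium: DMEM plus 2% serum, read in PBS | Reagent: Alexa488-fibronectin, 24 nM final in well | Compound dosing: One dose per compound, pinned | Schedule: 1 h adhesion, overnight exposure | Measured by: Fluorescence at 485 nm excitation, 525 nm emission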
SKKanGAS inh: inhibitors of SKKanGAS S. pyogenes growth in kanamycin (SK-promoter or general growth effect); BacTiter-Glo, 6 h; inhibition, % at 7.5 µM; 1.3% of 300,000 active; AID 1662;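 active = mean replicate score, as percent of positive control median, at least 50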;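 note: strain carries kanamycin resistance gene driven by streptokinase promoter and grows in 40 µg/ml kanamycin; loss of luminescence reflects streptokinase promoter inhibition or plain growth inhibition; 0% = median of DMSO wells and 100% = positive control at its reference dose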
PfHsp90 set2: growth inhibition of yeast expressing Plasmodium Hsp90; S. cerevisiae expressing PfHsp90, BacTiter-Glo ATP, 48 h; yeast lacking PDR1 and PDR3 efflux regulators; inhibition, % at 9.4 µM; 0.32% of 310,000 active;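 active = every replicate shows inhibition above about 80%, whatever the replicate mean, limit read from the data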;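 note: 0% = DMSO neutral controls and 100% = 20 µM radicicol positive controls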
CSC inhib: cancer stem cell inhibition. cancer stem cell-like cells viability, luminescence. inhibition, % at 7.5 µM. 1.1% of 300,000 active; in the data active = inhibition above about 75%; tested in HMLE shEcad cells
* hit, by the source's call; / = no result given.

SMILES | Rtt109 Vps75 | PglD DTNB | FN deposition inh | SKKanGAS inh | PfHsp90 set2 | CSC inhib
N=C(N)c1c(O)n(C2CCCCC2)c(=O)n(C2CCCCC2)c1=O | 41 | / | / | 13 | -4 | 102*
Cc1nc2ccccc2c(=O)n1-c1ccc(Br)cn1 | 17 | 2 | 13 | -3 | 3 | -15
C=CCn1c(O)c(C(CC)=Nc2ccc(N(C)C)cc2)c(=O)[nH]c1=O | 0 | 3 | -4 | 57* | -5 | -3
CC/C(=C\C=C\[C@@H]1C=C[C@@H]2CCC[C@H]2[C@@H]1C(=O)c1ccc[nH]1)[C@@H]1O[C@@H]([C@@H](C)C(=O)O)CC[C@@H]1C | 39 | -4 | -9 | 131* | / | 90*
O=C(CSC1c2ccccc2-c2ccccc21)N/N=C/c1ccccc1O | 14 | 1 | / | 5 | -41 | 83*
COCCNC(=O)c1c(NC(=O)c2ccco2)n(Cc2ccccc2)c2nc3ccccc3nc12 | -288 | -4 | / | 68* | -12 | -3
COc1ccc(C[C@H]2NC[C@H](O)[C@H]2OC(C)=O)cc1 | 18 | 0 | 18 | 0 | 5 | 79*
O=c1c(C=NCc2cccs2)c(O)n(C2CCCCC2)c(=O)n1C1CCCCC1 | -5 | 8 | / | 14 | -1 | 46
Cc1ccc(-n2c(-c3cccs3)nc3ccccc3c2=O)cc1 | 6 | -5 | / | 6 | -4 | 78*
C[C@@H]1CN([C@@H](C)CO)C(=O)c2c(c3ccccc3n2C)-c2ccccc2CO[C@@H]1CN(C)C(=O)Oc1ccccc1 | / | / | -9 | / | / | /
O=C(Cc1ccncc1)N1CCCCN2[C@@H](CO)[C@H](c3ccc(C#Cc4ccccc4F)cc3)[C@@H]2C1 | / | -3 | 12 | / | / | /
CCCCCn1c(=O)c(C(=O)NCc2ccncc2)c(O)c2ccccc21 | 7 | -2 | / | 78* | 18 | 23
COCC#Cc1ccc([C@H]2[C@H](CO)N3CCCCN(C(=O)Cc4ccccn4)C[C@@H]23)cc1 | / | 0 | / | / | / | /
Cc1cc(C)cc(N2C(=O)NC(=O)/C(=C\C=C\c3ccco3)C2=O)c1 | -3 | / | 2 | 5 | 2 | 17
CC(C)c1ccc(-n2c(O)c(/C=N/NC(=O)c3ccccc3O)c(=O)[nH]c2=S)cc1 | 20 | -4 | 4 | 70* | -2 | -4
O=c1c2ccccc2nc(/C=C/c2ccccc2)n1-c1ccccc1O | -8 | 2 | / | 18 | 4 | 90*
Cn1ncnc2c(=O)n(C)c(=O)nc1-2 | 18 | -10 | / | 25 | -4 | 176*
COc1ccc(CCN)cc1OC | 4 | 0 | / | 0 | 12 | -8
CC(=O)N1C[C@@H]2C(c3ccccc3)[C@H](C1)N2CC1CC1 (some centres undefined) | / | / | 3 | / | / | /
Cc1nc2ccccc2c(=O)n1/N=C/c1cc(Br)cc(Br)c1O | 2 | / | 8 | 99* | -16 | 10
CCCCC(=O)N/N=C/c1c(O)n(Cc2ccco2)c(=O)[nH]c1=O | 0 | 5 | 7 | -1 | 7 | 4
O=C(Cc1cccnc1)N1CCCCN2[C@H](CO)[C@H](c3ccc(C#CC4CC4)cc3)[C@H]2C1 | / | 3 | / | / | / | /
COC(=O)[C@@H]1[C@@H](CO)[C@@H]2Cn3c(cccc3=O)[C@@H]2N1CC1CC1 | / | 2 | 6 | / | / | /
CS(=O)(=O)N1CC2NC(C1)C2c1ccc(Br)cc1 (centres undefined) | / | / | -13 | / | / | /
CN1[C@@H]2CN(CC(F)(F)F)C[C@H]1C2c1ccc(Br)cc1 (some centres undefined) | / | / | 4 | / | / | /
SMILES | Rtt109 Vps75 | PglD DTNB | FN deposition inh | SKKanGAS inh | PfHsp90 set2 | CSC inhib
CC1=C(O)C(=O)C=C2C1=CC=C1C2(C)CCC2(C)C3CC(C)(C(=O)O)CCC3(C)CCC12C (centres undefined) | 2 | / | / | / | 125* | /
Cc1ccc(-c2nc3ccccc3c(=O)n2-c2ccc(O)cc2)cc1 | 8 | / | -4 | -2 | -11 | -15
O=C(N/N=C/c1c(O)n(C2CCCCC2)c(=S)[nH]c1=O)c1ccccc1O | 12 | -15 | -3 | 55* | 10 | 24
O=C(Cc1cccnc1)N1CCCCN2[C@H](C1)[C@H](c1ccc(/C=C/c3ccccc3)cc1)[C@@H]2CO | / | -1 | / | / | / | /
CCN(CC)C(=O)c1ccc(NC(=O)CCCSc2ccccc2)cc1 | 9 | 2 | 0 | 1 | 13 | -12
O=C(O)C(O)(c1ccccc1)C1CCCC1 (centres undefined) | -2 | 2 | 33* | -3 | -1 | -11
CC=Cc1ccc2n(c1=O)C[C@H]1[C@H](CO)[C@@H](C(=O)O)[C@@H]2N1S(=O)(=O)c1ccccc1C (mixture of isomers) | / | 4 | / | / | / | /
CCC(=NCCO)c1c(O)n(-c2ccccc2)c(=O)[nH]c1=O | 0 | 5 | / | 2 | -15 | -9
COc1ccc(OC)c(N2C(=O)NC(=O)/C(=C\c3ccc([N+](=O)[O-])s3)C2=O)c1 | -5 | -4 | 4 | 10 | 91* | -11
CCN(CC)C(=O)c1ccc(NC(=O)Nc2ccccc2F)cc1 | / | / | / | 71* | 66 | 81*
CCc1ccc(N2C(=O)NC(=O)/C(=C\C=C\c3ccco3)C2=O)cc1 | 3 | -4 | 5 | 19 | 7 | 116*
OC[C@@H]1Nc2ccc(C#Cc3cccnc3)cc2[C@@H]2NCC[C@H]12 | / | / | 8 | / | / | /
CC(C)c1ccc(N2C(=O)NC(=O)/C(=C/C=C/c3ccco3)C2=O)cc1 | -12 | / | -13 | 5 | -6 | 98*
CCCCn1c(=O)c(C(=O)NCc2ccc(Cl)cc2)c(O)c2ccccc21 | -1 | 4 | 0 | 25 | -3 | 76*
Cc1ccc(N2C(=O)NC(=O)/C(=C/C=C/c3ccco3)C2=O)cc1 | 5 | / | -8 | 5 | -4 | 79*
C=CCN1[C@@H]2CN(C(C)=O)C[C@H]1C2c1ccc(Br)cc1 (some centres undefined) | / | / | 4 | / | / | /
O=c1[nH]c(=S)n(C2CC2)c(O)c1/C=N/Nc1ccccc1 | -3 | 0 | -3 | 6 | -17 | -2
CC/C(=N\Nc1ccccc1)c1c(O)n(-c2ccc(OC)cc2)c(=O)[nH]c1=O | 1 | / | -4 | 4 | -20 | 76*
N#Cc1cccc(-c2ccc([C@H]3[C@@H](CO)N4CCCCN(C(=O)Cc5ccccc5)C[C@H]34)cc2)c1 | / | 3 | / | / | / | /
CCCNC(=O)[C@@H]1[C@@H](CO)[C@@H]2Cn3c(cccc3=O)[C@H]1N2CCC | / | 5 | / | / | / | /
O=C(Cc1ccccc1)N1CCCCN2[C@H](CO)[C@@H](c3ccc(-c4ccccc4)cc3)[C@H]2C1 | / | 3 | / | / | / | /
CS(=O)(=O)N1C[C@@H]2N[C@H](C1)C2c1ccccc1 (some centres undefined) | / | / | -4 | / | / | /
Fc1ccc(C(OCCN2CCN(CCCc3ccccc3)CC2)c2ccc(F)cc2)cc1 | 5 | -2 | 4 | 5 | 17 | 98*
